Assay results published in ChEMBL document CHEMBL5674869, “The Histone Methyltransferase Inhibitor A-366 Uncovers a Role for G9a/GLP in the Epigenetics of Leukemia” (PLoS One, 2015).
The source made the active and inactive calls. The calls are words filed in the database; no cut-off is given here.

What was measured:
[1] = target: T1, Histone-lysine N-methyltransferase EHMT2 (Homo sapiens) (UniProt Q96KQ7); experiment: Inhibition of G9a in human PC-3 cells assessed as effect on H3k4me2 levels at 0.3 to 3 uM after 72 hrs by Western blot analysis; type: cell-based; details: dose 0.3-3 µM
T1 sequence (whole entry): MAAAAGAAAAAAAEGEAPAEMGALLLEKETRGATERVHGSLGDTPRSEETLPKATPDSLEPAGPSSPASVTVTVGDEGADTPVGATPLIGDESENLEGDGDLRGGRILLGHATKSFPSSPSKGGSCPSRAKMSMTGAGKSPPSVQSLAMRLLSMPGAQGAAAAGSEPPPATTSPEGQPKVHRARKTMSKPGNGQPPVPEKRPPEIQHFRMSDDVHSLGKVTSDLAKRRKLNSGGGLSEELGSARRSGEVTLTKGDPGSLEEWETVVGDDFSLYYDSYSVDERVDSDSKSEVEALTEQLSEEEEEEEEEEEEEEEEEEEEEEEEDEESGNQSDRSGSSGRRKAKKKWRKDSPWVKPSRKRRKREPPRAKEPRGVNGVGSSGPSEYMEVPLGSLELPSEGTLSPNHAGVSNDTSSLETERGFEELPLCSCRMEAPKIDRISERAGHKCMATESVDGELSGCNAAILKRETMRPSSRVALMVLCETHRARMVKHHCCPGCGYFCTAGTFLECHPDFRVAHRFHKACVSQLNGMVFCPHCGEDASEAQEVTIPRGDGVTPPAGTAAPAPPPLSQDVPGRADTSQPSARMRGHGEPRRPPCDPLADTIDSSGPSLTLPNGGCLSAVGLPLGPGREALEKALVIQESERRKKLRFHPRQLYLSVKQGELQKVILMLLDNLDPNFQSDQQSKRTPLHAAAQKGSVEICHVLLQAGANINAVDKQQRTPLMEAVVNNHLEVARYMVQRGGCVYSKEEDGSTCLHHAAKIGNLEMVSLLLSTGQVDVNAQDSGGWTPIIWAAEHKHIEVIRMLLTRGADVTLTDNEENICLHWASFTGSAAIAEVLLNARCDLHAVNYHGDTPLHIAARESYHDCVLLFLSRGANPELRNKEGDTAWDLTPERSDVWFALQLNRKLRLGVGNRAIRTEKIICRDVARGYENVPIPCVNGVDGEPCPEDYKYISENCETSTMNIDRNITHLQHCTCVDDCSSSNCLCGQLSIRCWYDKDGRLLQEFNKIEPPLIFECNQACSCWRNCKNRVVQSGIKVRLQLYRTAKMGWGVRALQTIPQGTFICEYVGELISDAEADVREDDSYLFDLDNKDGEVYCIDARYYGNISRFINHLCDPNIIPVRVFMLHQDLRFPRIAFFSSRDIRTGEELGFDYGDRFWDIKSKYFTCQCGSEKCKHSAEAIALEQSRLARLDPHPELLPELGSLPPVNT
In short: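 PC-3 prostate cells incubated with DMSO, 0.3 or 3 μM compound for 72 h. Lysates probed by western blot with antibodies to H3K9me2, H3K4me2, H3K4me3, H3K9me3, H4K20me1, H4K20me3, H3K36me2 and H3K27me3.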

[2] = Cytotoxicity against human PBMC cells assessed as effect on cell viability after 48 hrs by Cell-titerGlo assay; type: toxicity, cell-based
In short: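 PBMCs from two human donors were pooled and grown in AIM-V medium. Cells were treated with compound for 48 h. Viability was read by CellTiter-Glo endpoint.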

[3] = tested on: Mus musculus; experiment: Decrease in H3K9me2 level in SCID/beige mouse tumor xenografted with human MV4-11 cells at 30 mg/kg/day via osmotic-mini pump for 14 days by alphaLisa assay; type: functional, organism-based; details: Neoplasm, time 14.0 day
In short: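 Female SCID-beige mice, 6–8 weeks old, received 5 x 10^6 MV4;11 cells in 50% Matrigel subcutaneously in the flank. At about 200 mm3, compound was given at 30 mg/kg/day by osmotic mini-pump in 98% PEG-400/2% Tween-80. In the PK/PD arm, tumors were harvested at the stated day and H3K9me2 was measured by AlphaLISA relative to vehicle.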

[4] = tested on: MV4-11; experiment: Induction of cell morphology change in human MV4-11 cells assessed as increase in cytoplasm-nucleus ratio and nuclear lobulation at 5 uM after 10 days by Wright- Geimsa staining analysis; type: functional, cell-based; details: time 10.0 day
In short: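 MV4;11 cells exposed to DMSO or 5 μM compound for 10 days, then stained with a Wright-Giemsa kit. Morphology was examined for cytoplasm:nucleus ratio and nuclear lobulation.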

[5] = tested on: HT-1080; experiment: Antiproliferative activity against human HT-1080 cells upto 10 uM after 2 days by Cell-Titer-Glo assay; type: functional, cell-based; details: time 2.0 day
In short: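 ATCC tumor lines were grown in their recommended media with 10% FBS and STR-authenticated. Cells were exposed to compound for the stated number of days. Viable cells were read by CellTiter-Glo endpoint. Inhibition was the ratio of treated to untreated wells, with cell-free wells set as 100% inhibition. The EC50 was taken from the dose response.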

inhibition [1]: inactive
SMILES: COc1cc2c(cc1OCCCN1CCCC1)N=C(N)C21CCC1
Activity [2]: Non-Toxic | inhibition [3]: Active | Activity [4]: Active | Activity [5]: inactive
